# According to PubChem BioAssay AID504383 (The Scripps Research Institute Molecular Screening Center, 2011):
# The campaign covered roughly 2,500 compounds. About 1,200 (48%) were called active.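 How the source made its calls: active means mean activation above the low control average plus 3 SD, as set in the primary screen (cut at about 12% in these data); inactive means the rest.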 So high a share suggests a set chosen from earlier hits. Some of the results follow.
# Biological target: Troponin I, cardiac muscle (Homo sapiens) + Troponin T, cardiac muscle (Homo sapiens) + Troponin C, slow skeletal and cardiac muscles (Homo sapiens) (UniProt P19429+P45379+P63316)
# Test: cardiac RTF calcium sensitivity activators, confirmation, biochemical, IANBD-TnC fluorescence, triplicate (AID 504383);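 further: 0% = DMSO at 0.472 mM calcium and 100% = DMSO at 2.9 mM calcium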
# Settings: IANBD-labeled cardiac RTF, Ca2+ sensitivity fluorescence; at 7.2 µM; active compounds read high; scaled from EC20 to saturating calcium; tested at EC20 calcium, 0.472 mM
# Procedure, shortened: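 Test system: labelled regulated thin filament protein complex. Dosing: single nominal compound dose of 7.2 µM. Benchmarks: EC20 and EC100 calcium wells. Read-out basis: fluorescence gain scaled between EC20 and EC100 calcium controls. Probe or stimulus: submaximal calcium at 0.472 mM (EC20). Technique: fluorescence. Times: 15 min compound exposure, 25 °C.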
row,SMILES,activation
1,c1ccc(Cn2c(-c3ccccc3)nc3nc4ccccc4nc32)cc1,32.2% (active)
2,COc1ccc(-c2onc3ccc(C(C)=O)cc23)cc1,18% (active)
3,COC(=O)c1cc2c(C)c(C)c3ccccn3c-2c1C(=O)OC,5.27% (inactive)
4,COc1ccc(S(=O)(=O)N(CC(C)C)C2CCS(=O)(=O)C2)cc1OC (centres undefined),17.1% (active)
5,Cc1ccc(N=C2NC(=O)/C(=C/c3cn(C)c4ccccc34)S2)cc1C,6.33% (inactive)
6,N#C/C(=C/c1ccc(N2CCOCC2)o1)c1nc2ccccc2[nH]1,11.4% (inactive)
7,CN(C)S(=O)(=O)c1ccc2c(c1)/C(=C/c1cc3c([nH]1)CCCC3)C(=O)N2,18.2% (active)
8,CCn1c(SCC(=O)c2ccc(Cl)cc2)nnc1C(C)C,13.2% (active)
9,O=[N+]([O-])c1ccc(N/N=C\c2ccccc2OCc2ccccc2)cc1,19.2% (active)
10,CN1CCc2c(sc3c2C(=O)NC(c2cccs2)N3)C1 (centres undefined),9.65% (inactive)
11,COc1cc(N2CCCC2)c(OC)cc1/C=C(/C#N)c1cccc(Br)c1,8.22% (inactive)
12,Cc1cc(C)c2c(=O)n(-c3ccccc3)[nH]c2n1,10.3% (inactive)
13,CCOC(=O)Cc1csc(N(C)C)n1,10.1% (inactive)
14,CN(C)C=NC(=O)c1cc(C(=O)c2ccccc2Cl)c[nH]1,11% (inactive)
15,NC(=O)c1c(Nc2nc3c(F)cccc3s2)sc2c1CCCC2,-1.65% (inactive)
16,O=C(NCCCN1CCCC1=O)c1cccc(S(=O)(=O)Nc2ccc(Br)cc2)c1,10% (inactive)
17,CCOc1ccc(C(=O)NC2CCN(C(=O)Nc3ccccc3OC)CC2)cc1,2.1% (inactive)
18,CCn1cc(/C=C/c2cc[n+](C)cc2)c2ccccc21,12.4% (active)
19,Nc1nc(SCC(=O)Nc2ccccc2)nc2nc3c(cc12)CCCC3,12.6% (active)
20,COc1ccc(CCC(=O)N2CCc3ccccc32)cc1,6.5% (inactive)
21,CC1CCN(S(=O)(=O)c2ccc(N=NC3=C(O)CC(C)(C)CC3=O)cc2)CC1,11.9% (active)
22,CCCCOc1ccc(C2OC34CCCCC3C(C#N)(C#N)C2(C#N)C(=N)O4)cc1 (centres undefined),6.95% (inactive)
23,Cn1cc(/C=C/c2cc[n+](C)cc2)c2cc(F)ccc21,6.92% (inactive)

row,SMILES,activation
1,Cc1cccc(NC(=S)Nc2ccc(N3CCOCC3)cc2)c1C,5.72% (inactive)
2,CN(Cc1ccccc1)C(=O)c1ccc(NC(=O)Cc2ccc(NC(=O)C3CCCN(S(=O)(=O)c4cccc([N+](=O)[O-])c4)C3)cc2)cc1 (centres undefined),6.95% (inactive)
3,CN1CCc2c(sc(/N=C/c3cccs3)c2C(N)=O)C1,2.64% (inactive)
4,O=C(Nc1ccccc1N1CCOCC1)C1CCN(S(=O)(=O)c2ccccc2F)CC1,3.08% (inactive)
5,Cc1onc(-c2ccccc2Cl)c1C(=O)N(Cc1ccc(N(C)C)cc1)C(C)C,12% (active)
6,O=C(Nc1ccc(Cl)cn1)C1CCN(S(=O)(=O)c2cccs2)CC1,242% (active)
7,Cn1nnc(NC(=S)NC(=O)/C=C/c2ccco2)n1,4.19% (inactive)
8,CCOc1ccc2cc(/C=C/C(=O)c3ccco3)c(Cl)nc2c1,4.88% (inactive)
9,CN1CCS/C1=C\C=C1/SC(=S)N(CC(=O)O)C1=O,12.1% (active)
10,O=c1c2ccccc2cnn1Cc1n[nH]c(=S)n1-c1ccccc1Cl,16.3% (active)
11,COc1cc(-c2c(-c3ccc4c(c3)OCO4)noc2C)ccc1F,37.8% (active)
12,Cc1ccc(-c2ccc(CO)o2)cc1N,92.6% (active)
13,O=C(CSc1n[nH]c(-c2cccs2)n1)N1CCOCC1,3.55% (inactive)
14,CCCCNc1c2c3c(cccc3n(C)c1=O)C(=O)c1ccccc1-2,2.63% (inactive)
15,CC(C(=O)NNS(=O)(=O)c1cccc(C(F)(F)F)c1)n1nnc(N2CCOCC2)n1 (centres undefined),5.72% (inactive)
16,CCOc1ccc(C(=O)NCC(=O)Nc2ncccc2C)cc1OCC,16.6% (active)
17,Cc1ccc(CNC(=O)c2ccc(S(=O)(=O)N3CCCCC3)cc2)cc1,6.31% (inactive)
18,Cc1ccc(/C=C2/NC(=O)N(Cc3ccccc3F)C2=O)s1,7.33% (inactive)
19,Nc1ccc2nc(-c3ccccc3)cnc2c1,83.1% (active)
20,COC(=O)CSc1nc2c(c(=O)n(C)c(=O)n2C)n1CCCc1ccccc1,147% (active)
21,O=C(OCCN1C(=O)c2cccc3c(N4CCOCC4)ccc(c23)C1=O)c1ccccc1Cl,13.6% (active)
22,CN(C)c1ccc(/C=C(/C#N)C(=O)NCc2ccccc2)o1,12.4% (active)
23,O=c1ccc2cc3c4c(c2o1)CCCN4CCC3,33.6% (active)

row,SMILES,activation
1,C[n+]1ccc(/C=C/c2c[nH]c3ccc(F)cc23)cc1,5.69% (inactive)
2,CCOC(=O)CC(=O)CSc1nc(-c2ccc3c(c2)OCO3)cc(C(F)(F)F)c1C#N,13.6% (active)
3,Cc1c(O)ccc(/C(Cc2ccc3ccccc3n2)=N\N)c1O,9.3% (inactive)
4,N#CC(C(=O)NCc1ccccc1)c1nc2ccccc2nc1N1CCCC1 (centres undefined),-1.52% (inactive)
5,Cc1c(C)[n+](=O)c(-c2ccc(Br)cc2)c(C)n1[O-],1060% (active)
6,FC(F)(F)c1ccc(-c2nc(=S)[nH][nH]2)cc1,8.3% (inactive)
7,c1ccc(CCCN2CCN(c3ccccc3)CC2)cc1,7.15% (inactive)
8,COc1ccccc1C(=O)Oc1ccc2c(c1)O/C(=C\c1ccncc1)C2=O,31.6% (active)
9,O=c1c(-c2ccc(O)cc2O)coc2cc(O)cc(O)c12,8.85% (inactive)
10,CCN(c1ccccc1)S(=O)(=O)c1ccc(OC)c(NC(=O)Cn2cnc3c2c(=O)n(C)c(=O)n3C)c1,18.8% (active)
11,C=CCn1c(=O)[nH]c2nc3cc(N=CN(C)C)c(C)cc3nc2c1=O,69.7% (active)
12,CC(C)(C)C(=O)c1sc2nc(-c3cccs3)cc(C(F)(F)F)c2c1N,12.4% (active)
13,CCOC(=O)c1c(NC(=O)c2ccno2)c2cc([N+](=O)[O-])ccc2n1C,4.78% (inactive)
14,COc1cc(/C=C/C(=O)/C=C(O)/C=C/c2ccc(O)c(OC)c2)ccc1O,287% (active)
15,Oc1cccc(Nc2nc(O)c(/C=C3\C=Nc4ccccc43)s2)c1,127% (active)
16,COc1cccc(CNC(=O)C2CCCN(c3nc4ccccc4o3)C2)c1 (centres undefined),1.39% (inactive)
17,N=C1/C(=C\c2coc3ccccc3c2=O)C(=O)N=C2SC=CN12,12.3% (active)
18,Cc1ccc(-n2c(C)cc(C(=O)COC(=O)c3ccc[nH]c3=O)c2C)cc1,6.02% (inactive)
19,NC(=O)c1ccccc1N/C=C/C(=O)c1ccc(Cl)cc1Cl,19% (active)
20,COc1ccc(Sc2ccc(-c3nc4cnccn4c3NC3CCCCC3)cc2OC)cc1,3.89% (inactive)
21,Cc1cccc(C)c1NC(=O)CN(C1CCCCC1)S(C)(=O)=O,9.63% (inactive)
22,Cc1ccc(C2C3CN(C(C)C)CC=C3C(C#N)=C(N)C2(C#N)C#N)cc1 (centres undefined),9.22% (inactive)
23,O=C(CS(=O)(=O)c1cn(Cc2ccc(F)cc2)c2ccccc12)N1CCOCC1,1.62% (inactive)

row,SMILES,activation
1,COCCN(CCOC)Cc1c(O)ccc2c1O/C(=C\c1ccco1)C2=O,9.93% (inactive)
2,CC1=C(C#N)C(=O)OC(C)(C)C1,10.4% (inactive)
3,O=C(O)c1ccccc1/C=N/NC(=S)NC1CCCCC1,5.68% (inactive)
4,Cc1ccc2[nH]c(C)c(/C=C/c3cc[n+](C)cc3)c2c1,171% (active)
5,CCc1cccc2cc3c(N)c(C(=O)Nc4ccc(S(=O)(=O)N5CCCC5)cc4)sc3nc12,24.8% (active)
6,CC(C)CC[C@@H](O)[C@](C)(O)C1CC[C@@]2(O)C3=CC(=O)[C@@H]4C[C@@H](O)[C@@H](O)C[C@]4(C)C3CC[C@]12C (some centres undefined),279% (active)
7,O=[N+]([O-])c1ccc(N/N=C/c2ccc(OCc3cccc4ccccc34)cc2)nc1,8.03% (inactive)
8,O=C(Oc1ccc2ccc(=O)oc2c1)c1cccs1,1.63% (inactive)
9,CC(C)c1ccc(NS(=O)(=O)c2cccc3cccnc23)cc1,446% (active)
10,O=C(Nc1ccccc1)c1ccc(NCCc2ccccc2)c([N+](=O)[O-])c1,5.71% (inactive)
11,CCN1CC=C2C(C#N)=C(N)C(C#N)(C#N)[C@H](c3ccoc3)[C@H]2C1,-0.65% (inactive)
12,CCOC(=O)c1ccc(-c2c(-c3ccc4c(c3)OCO4)noc2C)cc1F,12% (active)
13,CCS(=O)(=O)N1Cc2ccccc2CC1C(=O)Nc1ccc(OC)cc1OC (centres undefined),6.84% (inactive)
14,CN1CCCC(OC(=O)c2ccccc2Br)C1 (centres undefined),67% (active)
15,N#C/C(=C\N1CCN(Cc2ccc3c(c2)OCO3)CC1)c1nc2ccccc2s1,17.4% (active)
16,CCCN(CCC)c1nc2c(C)cccn2c(=O)c1/C=C1/SC(=S)N(Cc2ccco2)C1=O,3.6% (inactive)
17,O=C(OCCN1C(=O)c2cccc3c(N4CCOCC4)ccc(c23)C1=O)c1ccc(Cl)cc1Cl,39.1% (active)
18,CSc1ccc(C2C(C(=O)c3ccco3)=C(O)C(=O)N2c2nnc(SC)s2)cc1 (centres undefined),29.2% (active)
19,C[n+]1cc(C(=O)N2CCCCC2)ccc1/C=C/c1c[nH]c2ccccc12,8.02% (inactive)
20,Nc1ccc2c(O)cc(S(=O)(=O)O)cc2c1,16.8% (active)
